ChEMBL document CHEMBL3600299, “Identification of alpha-substituted acylamines as novel, potent, and orally active mGluR5 negative allosteric modulators” (Bioorg Med Chem Lett, 2015)
Calls of active or inactive are those of the source.

biological target: T1, Metabotropic glutamate receptor 5 (Homo sapiens, UniProt P41594); assay: Negative allosteric modulator activity against human mGluR5 expressed in HEK293 cells assessed as inhibition of glutamate-induced inositol phosphate accumulation by IP-one HTRF assay; assay type: functional, cell-based; conditions: not given
Method in brief: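 HEK293 cells stably expressing human mGluR5 incubated 60 min with 2.5 lmol/L glutamate, with or without compound. Glutamate-induced inositol phosphate (IP1) accumulation read by IP-One HTRF kit.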
Target sequence in this assay (P41594 whole entry): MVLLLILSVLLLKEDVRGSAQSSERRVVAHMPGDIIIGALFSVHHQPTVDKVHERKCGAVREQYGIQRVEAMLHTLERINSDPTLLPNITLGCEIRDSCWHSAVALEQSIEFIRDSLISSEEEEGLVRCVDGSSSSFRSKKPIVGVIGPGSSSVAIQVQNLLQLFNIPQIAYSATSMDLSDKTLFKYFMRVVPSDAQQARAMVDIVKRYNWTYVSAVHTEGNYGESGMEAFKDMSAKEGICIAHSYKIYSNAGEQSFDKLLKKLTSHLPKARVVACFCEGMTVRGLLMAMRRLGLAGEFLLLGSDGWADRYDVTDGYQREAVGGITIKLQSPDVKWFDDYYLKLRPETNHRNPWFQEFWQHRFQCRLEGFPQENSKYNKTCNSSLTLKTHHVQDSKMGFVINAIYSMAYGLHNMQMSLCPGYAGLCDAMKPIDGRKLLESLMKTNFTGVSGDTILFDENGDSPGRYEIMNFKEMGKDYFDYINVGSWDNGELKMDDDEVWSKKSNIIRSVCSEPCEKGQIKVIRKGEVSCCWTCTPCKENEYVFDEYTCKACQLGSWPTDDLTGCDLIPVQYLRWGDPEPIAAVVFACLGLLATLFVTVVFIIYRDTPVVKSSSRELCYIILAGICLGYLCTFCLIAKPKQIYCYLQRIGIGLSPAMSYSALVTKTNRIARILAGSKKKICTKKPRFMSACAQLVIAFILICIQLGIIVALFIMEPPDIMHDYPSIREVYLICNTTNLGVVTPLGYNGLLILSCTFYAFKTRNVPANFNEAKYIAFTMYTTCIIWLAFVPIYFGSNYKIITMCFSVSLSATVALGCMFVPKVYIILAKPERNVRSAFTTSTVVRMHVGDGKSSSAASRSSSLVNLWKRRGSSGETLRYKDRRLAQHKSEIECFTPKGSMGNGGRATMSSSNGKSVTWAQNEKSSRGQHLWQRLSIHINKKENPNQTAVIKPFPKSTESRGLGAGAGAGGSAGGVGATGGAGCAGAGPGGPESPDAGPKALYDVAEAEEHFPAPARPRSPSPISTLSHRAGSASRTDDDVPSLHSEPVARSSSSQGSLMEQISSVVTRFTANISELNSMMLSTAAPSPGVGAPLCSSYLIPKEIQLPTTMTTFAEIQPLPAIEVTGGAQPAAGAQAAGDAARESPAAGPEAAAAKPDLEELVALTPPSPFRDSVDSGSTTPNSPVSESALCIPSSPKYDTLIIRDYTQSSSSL

| IC50 | SMILES |
| --- | --- |
| 13.3 nM | CCC[C@@H](NC(=O)c1nccs1)c1cnc(Nc2ccc(OC)nc2)c(Cl)c1 |
| 31.2 nM | CCC[C@@H](NC(=O)c1cscn1)c1cnc(Nc2ccc(C)nc2)c(Cl)c1 |
| 43.9 nM | CCC[C@@H](NC(=O)c1nccs1)c1cnc(Nc2cnc(C)nc2)c(Cl)c1 |
| 12.8 nM | CCC[C@@H](NC(=O)c1nccs1)c1cnc(Nc2ccc(F)nc2)c(Cl)c1 |
| 71.4 nM | CCC[C@@H](NC(=O)c1nccs1)c1cnc(Nc2cccnc2)c(Cl)c1 |
| 8.2 nM | CCC[C@@H](NC(=O)c1nccs1)c1cnc(Nc2ccc(C)nc2)c(Cl)c1 |
| 7.5 nM | Cc1ccc(Nc2ncc([C@H](NC(=O)c3nccs3)C(C)C)cc2Cl)cn1 |
| 37.8 nM | Cc1ccc(Nc2ncc([C@H](NC(=O)c3nccs3)C3CCCCC3)cc2Cl)cn1 |
| 2.4 nM | C=CC[C@@H](NC(=O)c1nccs1)c1cnc(Nc2ccc(C)nc2)c(Cl)c1 |
| 42.2 nM | CCC[C@@H](NC(=O)c1ncco1)c1cnc(Nc2ccc(C)nc2)c(Cl)c1 |
| 30.9 nM | Cc1ccc(Nc2ncc([C@H](NC(=O)c3nccs3)C(C)(C)C)cc2Cl)cn1 |
| 584 nM | CCCN(Cc1cnc(Nc2ccc(C)nc2)c(Cl)c1)C(=O)c1nccs1 |
| 55.5 nM | Cc1ccc(Nc2ncc([C@@H](Cc3ccccc3)NC(=O)c3nccs3)cc2Cl)cn1 |
| 8.8 nM | C/C=C/C[C@@H](NC(=O)c1nccs1)c1cnc(Nc2ccc(C)nc2)c(Cl)c1 |
| 30.9 nM | CCCC[C@@H](NC(=O)c1nccs1)c1cnc(Nc2ccc(C)nc2)c(Cl)c1 |
| 28.7 nM | CCCC(NC(=O)c1nccs1)c1cnc(Nc2ccc(C)nc2)c(Cl)c1 (stereo not given) |

The next lines start with the compound.

| SMILES | IC50 |
| --- | --- |
| Cc1ccc(Nc2ncc([C@H](NC(=O)c3nccs3)C3CCC3)cc2Cl)cn1 | 9.3 nM |
| CCC[C@@H](NC(=O)c1ccccn1)c1cnc(Nc2ccc(C)nc2)c(Cl)c1 | 27.8 nM |
| Cc1ccc(Nc2ncc([C@@H](NC(=O)c3nccs3)C3CCC3)cc2Cl)cn1 | > 1000 nM |
| CCC[C@@H](NC(=O)c1cocn1)c1cnc(Nc2ccc(C)nc2)c(Cl)c1 | 23.3 nM |
| COC[C@H](NC(=O)c1nccs1)c1cnc(Nc2ccc(C)nc2)c(Cl)c1 | 55.9 nM |
| Cc1ccc(Nc2ncc([C@H](NC(=O)c3nccs3)C3CCCC3)cc2Cl)cn1 | 16.6 nM |
| CCC[C@@H](NC(=O)c1nc(C)cs1)c1cnc(Nc2ccc(C)nc2)c(Cl)c1 | 10 nM |
| CC[C@H](NC(=O)c1nccs1)c1cnc(Nc2ccc(C)nc2)c(Cl)c1 | > 1000 nM |
| CC[C@@H](NC(=O)c1nccs1)c1cnc(Nc2ccc(C)nc2)c(Cl)c1 | 15.4 nM |
| CCC[C@@H](NC(=O)c1nccs1)c1cnc(Nc2cnc(C)s2)c(Cl)c1 | 60 nM |
| Cc1ccc(Nc2ncc([C@@H](NC(=O)c3nccs3)C(C)C)cc2Cl)cn1 | 1050 nM |
| Cc1ccc(Nc2ncc(C3CCCN3C(=O)c3nccs3)cc2Cl)cn1 (stereo not given) | 182 nM |
| Cc1ccc(Nc2ncc([C@H](NC(=O)c3nccs3)C3CC3)cc2Cl)cn1 | 9.7 nM |
| CCC[C@H](NC(=O)c1nccs1)c1cnc(Nc2ccc(C)nc2)c(Cl)c1 | 978 nM |

biological target: T1, Metabotropic glutamate receptor 5; assay: Negative allosteric modulator activity against human mGluR5 expressed in HEK293 cells assessed as inhibition of glutamate-induced inositol phosphate accumulation at 100 nM by IP-one HTRF assay; assay type: functional, cell-based; conditions: not given
Target sequence in this assay (P41594 21-1212 limits assumed): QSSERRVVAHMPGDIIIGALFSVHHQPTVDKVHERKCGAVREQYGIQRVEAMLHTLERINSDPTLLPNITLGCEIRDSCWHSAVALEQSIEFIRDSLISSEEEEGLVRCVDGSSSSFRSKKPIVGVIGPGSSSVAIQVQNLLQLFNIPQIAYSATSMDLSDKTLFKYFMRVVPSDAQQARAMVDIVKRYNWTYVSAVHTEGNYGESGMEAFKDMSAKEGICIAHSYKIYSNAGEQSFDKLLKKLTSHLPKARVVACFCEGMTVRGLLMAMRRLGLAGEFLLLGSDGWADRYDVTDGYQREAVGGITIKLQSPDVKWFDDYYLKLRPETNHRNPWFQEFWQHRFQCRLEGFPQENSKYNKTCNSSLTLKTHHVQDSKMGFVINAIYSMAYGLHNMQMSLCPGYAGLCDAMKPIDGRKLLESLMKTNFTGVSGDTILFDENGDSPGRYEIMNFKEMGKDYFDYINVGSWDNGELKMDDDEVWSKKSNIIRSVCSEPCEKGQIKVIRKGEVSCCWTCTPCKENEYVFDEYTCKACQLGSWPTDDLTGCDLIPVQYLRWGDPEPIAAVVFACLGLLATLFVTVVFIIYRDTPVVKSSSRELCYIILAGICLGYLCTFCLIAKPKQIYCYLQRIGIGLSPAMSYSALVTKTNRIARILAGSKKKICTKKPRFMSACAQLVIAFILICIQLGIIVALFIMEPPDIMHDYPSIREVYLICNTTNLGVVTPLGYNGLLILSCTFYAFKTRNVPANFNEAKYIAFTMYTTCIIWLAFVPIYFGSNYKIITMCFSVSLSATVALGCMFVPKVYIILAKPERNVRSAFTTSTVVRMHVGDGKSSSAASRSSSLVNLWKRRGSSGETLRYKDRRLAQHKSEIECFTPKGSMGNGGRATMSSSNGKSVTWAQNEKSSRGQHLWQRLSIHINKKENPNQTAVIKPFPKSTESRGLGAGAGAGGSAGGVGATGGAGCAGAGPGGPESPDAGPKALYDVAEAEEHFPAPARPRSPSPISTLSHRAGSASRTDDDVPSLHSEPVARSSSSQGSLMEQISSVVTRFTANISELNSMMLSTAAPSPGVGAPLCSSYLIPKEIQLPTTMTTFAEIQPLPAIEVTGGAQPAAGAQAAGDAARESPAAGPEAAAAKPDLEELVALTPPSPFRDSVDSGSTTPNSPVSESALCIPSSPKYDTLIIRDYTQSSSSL

| inhibition | SMILES |
| --- | --- |
| 49% | CCC[C@@H](NC(=O)c1ncc(C)s1)c1cnc(Nc2ccc(C)nc2)c(Cl)c1 |
| 31% | CCC[C@@H](NC(=O)c1nccs1)c1cnc(Nc2ccc(C(F)(F)F)nc2)c(Cl)c1 |
| 30% | CCC[C@@H](NC(=O)c1ccccc1)c1cnc(Nc2ccc(C)nc2)c(Cl)c1 |

system: Mus musculus; assay: Anxiolytic-like activity in mouse model of stress-induced hyperthermia assessed as reduction in stress-induced hyperthermia response at 1 mg/kg, po dosed 1 hr before first rectal temperature measurement; assay type: functional, organism-based; conditions: not given
Method in brief: (§1)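 Mice dosed orally with test article in 0.5% methylcellulose vehicle 1 h before first rectal temperature (T1); second rectal temperature (T2) taken 10 min after T1. Basal temperature from T1; SIH response defined as T2–T1. Mean ± SEM, n = 10 per group; one-tailed Williams' test vs vehicle, p <0.025.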

| SMILES | Activity |
| --- | --- |
| C=CC[C@@H](NC(=O)c1nccs1)c1cnc(Nc2ccc(C)nc2)c(Cl)c1 | Active |

system: Mus musculus; assay: Effect on basal rectal temperature in mouse model of stress-induced hyperthermia at 0.1 to 1 mg/kg, po dosed 1 hr before first rectal temperature measurement; assay type: ADME, organism-based; conditions: in vivo; method in brief: as §1

| SMILES | Activity |
| --- | --- |
| C=CC[C@@H](NC(=O)c1nccs1)c1cnc(Nc2ccc(C)nc2)c(Cl)c1 | Non-toxic |
